Experimental data as given in article PMC4303578 (Chemical Science, 2014).

Tested on: His6–FzmG
Assay: O2 consumption, Hansatech O2 electrode
Assay type: biochemical
Settings: alpha-KG 1 mM (saturating), Fe(II)
How it was run: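 Apparent steady-state kinetics by Clark-type O2 electrode. Phosphonic acid substrate concentration varied; α-KG held at 1 mM (saturating). Enzyme held constant at 3.7 μM for most substrates and 9.25 μM for one. Reactions were started by adding enzyme. Initial O2-consumption rates were measured in triplicate. Km was taken from nonlinear Michaelis–Menten regression.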

Km (9.25 μM enzyme) | Structure (SMILES) | Km (3.7 μM enzyme)
 | COC(=O)CP(=O)(O)O [Me-PnA] | 80 ± 20 µM
8000 ± 1000 µM | O=C(O)CP(=O)(O)O [PnA] | 
 | O=P(O)(O)CCO [2-HEP] | 210 ± 40 µM
 | O=CCP(=O)(O)O [PnAA] | 800 ± 300 µM
